Usually IC50 stands for the concentration at which inhibition is half-maximal. A low value points to inhibition by little substance.

Series [1] has as its system SK-OV-3. Put plainly: Antitumor activity against human SKOV3 cells co-cultured with mesothelial cell monolayers using D-luciferin as substrate at 10 uM by firefly luciferase reporter gene assay relative to control. Type of series: functional. The method in brief:
(§1)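 Luciferase-tagged cancer cells were treated in suspension at a final 10 μM, then overlaid on confluent mesothelial monolayers. Adherent surviving cells were read by D-luciferin bioluminescence, taken as living cell number. Efficacy = luminescence with analog / luminescence with DMSO; mean ± SEM, n = 3.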
For orientation: Reporter assays use an easily measured gene product as a stand-in for the process of interest.

The subject of series [2] is A2780. Briefly: Antitumor activity against human A2780 cells co-cultured with mesothelial cell monolayers using D-luciferin as substrate at 10 uM by firefly luciferase reporter gene assay relative to control. The class given is functional. The method in brief:
as §1

Series [3] has as its system BXPC-3. Put plainly: Antitumor activity against human BxPC3 cells co-cultured with mesothelial cell monolayers using D-luciferin as substrate at 10 uM by firefly luciferase reporter gene assay relative to control. Type of series: functional. The method, boiled down: as §1
Series [4] in a line: Antitumor activity against human SU86 cells co-cultured with mesothelial cell monolayers using D-luciferin as substrate at 10 uM by firefly luciferase reporter gene assay relative to control. The class given is functional. The method in brief: as §1
In series [5] the test system is A2780. Put plainly: Antitumor activity against human A2780 cells xenografted in nu/nu mouse peritoneal carcinomatosis model assessed as inhibition of intraperitoneal implantation at 5 mg/kg, ip administered every 3 days for 14 days by luciferase reporter gene assay. More on the design: dose 5 mg/kg. The class given is functional, organism-based. The method, boiled down: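 Athymic 5-week-old female nu/nu mice were randomized to 5 mg/kg drug IP or an equal volume of vehicle (4:1 PEG400:EtOH), given 4 h before IP injection of 1.5 × 10^6 A2780-luc cells, then every three days for 14 days. Implants were imaged weekly by bioluminescence after IP D-luciferin. Day-14 abdominal signal was compared with vehicle controls.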
For orientation: Xenograft models place foreign cells or tissue in a host animal.

Series [6] is described as follows: Antitumor activity against human SU86 cells co-cultured with mesothelial cell monolayers by firefly luciferase reporter gene assay. Type of series: functional, cell-based. The method, boiled down: (§2)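 Co-culture implantation model: cancer cells carrying a constitutive firefly luciferase plasmid were held in suspension with analog, then overlaid on confluent mesothelial cell monolayers. Cells that adhered and survived were read by bioluminescence with D-luciferin. IC50 values came from concentration–response runs and are reported as mean ± SEM.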

The test system of series [7] is A2780. Briefly: Antitumor activity against human A2780 cells co-cultured with mesothelial cell monolayers by firefly luciferase reporter gene assay. Type of series: functional, cell-based. The method, boiled down: as §2
The subject of series [8] is SK-OV-3. Put plainly: Antitumor activity against human SKOV3 cells co-cultured with mesothelial cell monolayers by firefly luciferase reporter gene assay. Type of series: functional, cell-based. The method, boiled down:
as §2

The test system of series [9] is SK-OV-3. Briefly: Induction of apoptosis in human SKOV3 cells co-cultured with mesothelial cell monolayers assessed as PARP cleavage at 7.5 uM after 5 hrs by Western blot analysis. Type of series: functional, cell-based.
The test system of series [10] is Mus musculus. Briefly: Toxicity in human A2780 cells xenografted nu/nu mouse at 5 mg/kg, ip administered every 3 days for 14 days. The conditions noted are these: in vivo. Type of series: organism-based. More on the design: dose 5 mg/kg, route intraperitoneal. The method in brief:
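Body weight was followed in athymic female nu/nu mice carrying IP A2780-luc cells and given 5 mg/kg IP in 4:1 PEG400:EtOH, starting 4 h before cell injection and repeated every three days over 14 days.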

Series [11] has as its system BXPC-3. Put plainly: Antitumor activity against human BxPC3 cells co-cultured with mesothelial cell monolayers by firefly luciferase reporter gene assay. The class given is functional, cell-based. The method in brief: as §2
The target of series [12] is CASP8 and FADD-like apoptosis regulator (Homo sapiens) (UniProt O15519). Put plainly: Inhibition of cFLIP-L in human BxPC3 cells assessed as restoration of death receptor signaling-mediated apoptosis. Type of series: cell-based. The settings on record: BXPC-3.
Chain of CASP8 and FADD-like apoptosis regulator (Homo sapiens) (O15519 whole entry, looked up): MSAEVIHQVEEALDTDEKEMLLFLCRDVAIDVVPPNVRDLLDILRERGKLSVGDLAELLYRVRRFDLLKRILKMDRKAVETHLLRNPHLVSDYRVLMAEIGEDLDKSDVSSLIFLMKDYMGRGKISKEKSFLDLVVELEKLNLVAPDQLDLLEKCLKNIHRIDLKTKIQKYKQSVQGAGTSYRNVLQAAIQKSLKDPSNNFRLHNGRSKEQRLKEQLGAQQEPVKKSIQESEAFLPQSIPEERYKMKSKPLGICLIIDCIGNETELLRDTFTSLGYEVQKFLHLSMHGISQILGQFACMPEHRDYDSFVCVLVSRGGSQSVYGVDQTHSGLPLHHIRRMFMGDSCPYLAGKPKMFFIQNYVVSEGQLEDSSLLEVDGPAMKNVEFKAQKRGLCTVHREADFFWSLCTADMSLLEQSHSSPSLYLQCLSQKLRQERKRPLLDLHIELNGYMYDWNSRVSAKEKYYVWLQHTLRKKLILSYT
The target is the same in series [13]. Briefly: Inhibition of cFLIP-L in human SKOV3 cells assessed as restoration of death receptor signaling-mediated apoptosis. The class given is cell-based. The settings on record: SK-OV-3.
Series [14] shares this target. Briefly: Inhibition of cFLIP-L in human A2780 cells assessed as restoration of death receptor signaling-mediated apoptosis. The class given is cell-based.
For series [15] the target is unchanged. Put plainly: Inhibition of cFLIP-L in human SU86 cells assessed as restoration of death receptor signaling-mediated apoptosis. The class given is cell-based.

Active and inactive are the calls of the source. The calls are words filed in the database; no cut-off is given here.

Consider `CC(C)(C(=O)NC1CCCCC1)c1ccc(S(=O)(=O)/C=C/C#N)cc1`, for which the Ratio in [1] is recorded as 0.6; in series [2], 0.2; in series [3], 0.22; in series [4], 0.43.

Turning to `CC(C)(C(=O)Nc1ccccc1)c1ccc(S(=O)(=O)/C=C/C#N)cc1`, the inhibition result in series [5] was “Active”. In addition, the Ratio in [1] is recorded as 0.55; in series [2], 0.17; in series [3], 0.22; in series [4] it was 0.52. Further, the 50% inhibitory concentration (IC50) in [6] worked out at 7.5 µM; in series [7], 2.7 µM; in [8], 9.9 µM; in [11], 4.1 µM. Further, the result in [9] was Active. The Activity result in series [10] is “Non-toxic”.

On to `CC(C)(C(=O)NCc1ccc(Cl)cc1)c1ccc(S(=O)(=O)/C=C/C#N)cc1`, for which the Ratio is reported as 0.63 in series [1], 0.15 in series [2], 0.27 in series [3] and 0.43 in series [4]. Also, the concentration for half-maximal inhibition (IC50) in series [6] amounted to 8.7 µM; in [7] it was 3.4 µM; in series [8], 11.4 µM; in [11], 4.1 µM. The result in series [9] was Active.

For `CC(C)(C(=O)N1CCOCC1)c1ccc(S(=O)(=O)/C=C/C#N)cc1`, the Ratio was 1.01 in series [1], 0.66 in [2], 0.85 in series [3] and 0.94 in [4].

In the case of `CC(C)(C(=O)N1CCCCC1)c1ccc(S(=O)(=O)/C=C/C#N)cc1`, the Ratio was 0.51 in series [1], 0.08 in series [2], 0.25 in [3] and 0.51 in series [4].

Consider `CC(C)(C(=O)NCc1ccccn1)c1ccc(S(=O)(=O)/C=C/C#N)cc1`, for which the Ratio in series [1] was 0.47; in series [2] it was 0.05; in series [3], 0.24; in [4], 0.29.

Turning to `C/C=C/S(=O)(=O)c1ccc(C(C)(C)C)cc1`, the Ratio turned out to be 1.08 in series [1], 1.15 in series [2], 0.99 in [3] and 0.99 in series [4].

For `C#CCNC(=O)C(C)(C)c1ccc(S(=O)(=O)/C=C/C#N)cc1`, the Ratio was 0.93 in series [1], 0.63 in series [2], 0.64 in series [3] and 0.65 in series [4].

For `CC(C)(C(=O)O)c1ccc(S(=O)(=O)/C=C/C#N)cc1`, the Ratio in series [1] came to 1.07; in series [2], 1.08; in series [3], 0.92; in series [4], 0.89.

For the molecule `CC(C)(C)c1ccc(S(=O)(=O)/C=C/C#N)cc1` [BAY-11-7085], the inhibition entry in series [5], in [12], in series [13], in series [14] and in series [15] was “Active” in each case. For the same molecule, the Ratio in [1] is 0.32; in series [2], 0.04; in [3], 0.07; in series [4], 0.13. In addition, the half-maximal inhibitory concentration (IC50) in [6] is 5.9 µM; in series [7], 2.6 µM; in series [8], 7.6 µM; in series [11], 3.7 µM. Further, the result in [9] was Active. For the same molecule, the Activity entry in [10] is reported as “Non-toxic”.

Turning to `CCOC(=O)/C=C/S(=O)(=O)c1ccc(C(C)(C)C)cc1`, the Ratio in series [1] worked out at 0.67; in series [2] it was 0.39; in [3] it was 0.2; in series [4], 0.52.

With `CC(C)(C)c1ccc(S/C=C/C#N)cc1`, the inhibition result in series [5] is “inactive”. Also, the Ratio in series [1] is recorded as 0.92; in [2], 1.06; in series [3], 1.08; in series [4], 1.03. Also, in series [10], the Activity entry was “Non-toxic”.

Regarding `CC(C)CNC(=O)C(C)(C)c1ccc(S(=O)(=O)/C=C/C#N)cc1`, the inhibition result in [5] was “Active”. The Ratio is recorded as 0.47 in series [1], 0.05 in [2], 0.24 in [3] and 0.29 in series [4]. Besides, the IC50 in series [6] is 7.6 µM; in series [7], 3.3 µM; in series [8], 12.9 µM; in [11] it was 4.2 µM. Moreover, in series [9], the result was Active. Also, in series [10], the Activity entry is reported as “Non-toxic”.

For the molecule `CC(C)(C)c1ccc(S(=O)(=O)/C=C/C(N)=O)cc1`, the Ratio in [1] worked out at 0.5; in series [2] it was 0.77; in series [3], 0.44; in series [4], 0.59.

In the case of `CC(C)(C)c1ccc(S(=O)(=O)/C=C/c2ccccc2)cc1`, the Ratio is given as 1.17 in [1], 1.13 in series [2], 1.01 in series [3] and 0.97 in series [4].

As to `C=CS(=O)(=O)c1ccc(C(C)(C)C)cc1`, the Ratio was 1.05 in series [1], 1.16 in [2], 0.84 in series [3] and 0.8 in series [4].

Take `CN1CCN(C(=O)C(C)(C)c2ccc(S(=O)(=O)/C=C/C#N)cc2)CC1`: the Ratio was found to be 1.09 in series [1], 0.95 in [2], 0.98 in series [3] and 0.95 in series [4].

Regarding `COc1cccc(NC(=O)C(C)(C)c2ccc(S(=O)(=O)/C=C/C#N)cc2)c1`, the Ratio turned out to be 0.98 in series [1], 0.55 in series [2], 0.62 in series [3] and 0.65 in [4]. Besides, the half-inhibitory concentration (IC50) was determined as 7.3 µM in series [6], 2.4 µM in series [7], 10.9 µM in series [8] and 4.1 µM in [11]. The result in series [9] was Active.
